ChEMBL document CHEMBL4138058, “Design and synthesis of novel selective estrogen receptor degradation inducers based on the diphenylheptane skeleton” (Medchemcomm, 2017)

Key:
[1] = target: T1, Androgen receptor (Homo sapiens) (UniProt P10275); assay: Downregulation of androgen receptor expression in human MCF7 cells at 3 uM after 6 hrs in presence of proteasome inhibitor MG132 by Western blot method relative to lamin B; type: cell-based
T1 sequence (whole entry): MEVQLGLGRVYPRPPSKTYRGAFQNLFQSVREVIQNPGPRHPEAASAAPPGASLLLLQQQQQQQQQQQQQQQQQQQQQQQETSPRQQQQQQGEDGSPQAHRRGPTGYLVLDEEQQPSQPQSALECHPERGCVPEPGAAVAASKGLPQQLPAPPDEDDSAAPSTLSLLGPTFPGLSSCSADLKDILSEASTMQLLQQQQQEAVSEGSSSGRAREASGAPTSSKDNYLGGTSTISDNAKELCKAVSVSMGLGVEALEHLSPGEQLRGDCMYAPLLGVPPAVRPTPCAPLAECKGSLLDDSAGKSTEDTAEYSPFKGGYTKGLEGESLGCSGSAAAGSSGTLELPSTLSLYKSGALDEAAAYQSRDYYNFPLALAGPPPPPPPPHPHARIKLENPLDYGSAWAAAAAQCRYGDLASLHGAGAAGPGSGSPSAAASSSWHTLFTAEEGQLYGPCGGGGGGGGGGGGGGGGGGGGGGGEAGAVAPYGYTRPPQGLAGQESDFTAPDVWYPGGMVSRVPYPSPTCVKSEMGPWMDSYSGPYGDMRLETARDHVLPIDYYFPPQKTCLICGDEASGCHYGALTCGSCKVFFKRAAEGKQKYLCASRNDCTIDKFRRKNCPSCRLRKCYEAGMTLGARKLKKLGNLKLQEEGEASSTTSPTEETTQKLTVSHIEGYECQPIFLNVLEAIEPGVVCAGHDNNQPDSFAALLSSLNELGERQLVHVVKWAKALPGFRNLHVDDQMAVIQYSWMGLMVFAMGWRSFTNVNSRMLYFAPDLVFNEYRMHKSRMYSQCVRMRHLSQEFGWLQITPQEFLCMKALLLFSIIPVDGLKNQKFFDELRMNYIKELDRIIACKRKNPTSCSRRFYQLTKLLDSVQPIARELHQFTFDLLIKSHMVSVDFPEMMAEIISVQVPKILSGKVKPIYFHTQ
Outline: (§1)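 MCF-7 cells kept in DMEM with 10% FBS, kanamycin and 10 μg/mL insulin, then exposed to compounds for 6 h. Lysates made in SDS buffer (0.1 M Tris-HCl pH 8.0, 10% glycerol, 1% SDS), boiled, BCA-normalized and run on SDS-PAGE. Blots probed with anti-ERα, AR, AhR or VDR and β-actin or lamin B. Chemiluminescence quantified as target/loading-protein ratio; means ± S.E., n=3.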

[2] = target: T2, Vitamin D3 receptor (Homo sapiens) (UniProt P11473); assay: Downregulation of VDR expression in human MCF7 cells at 3 uM after 6 hrs in presence of proteasome inhibitor MG132 by Western blot method relative to lamin B; type: cell-based; outline: as §1
T2 sequence (whole entry): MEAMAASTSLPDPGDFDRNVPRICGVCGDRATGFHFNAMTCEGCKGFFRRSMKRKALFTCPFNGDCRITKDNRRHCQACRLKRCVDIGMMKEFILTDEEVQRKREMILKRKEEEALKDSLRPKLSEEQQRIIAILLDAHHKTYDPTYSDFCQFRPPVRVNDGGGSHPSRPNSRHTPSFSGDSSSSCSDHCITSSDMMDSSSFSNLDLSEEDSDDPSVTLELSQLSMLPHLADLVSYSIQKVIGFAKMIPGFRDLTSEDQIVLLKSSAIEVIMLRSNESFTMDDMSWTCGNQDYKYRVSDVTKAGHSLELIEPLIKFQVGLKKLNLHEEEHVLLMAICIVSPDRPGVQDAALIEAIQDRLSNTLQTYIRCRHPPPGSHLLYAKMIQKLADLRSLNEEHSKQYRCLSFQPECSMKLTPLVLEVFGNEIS

[3] = target: T1, Androgen receptor (Homo sapiens); assay: Downregulation of androgen receptor expression in human MCF7 cells at 1 uM after 6 hrs by Western blot method relative to lamin B; type: cell-based; outline: as §1
[4] = target: T3, Estrogen receptor (Homo sapiens) (UniProt P03372); assay: Downregulation of ERalpha expression in human MCF7 cells at 1 uM after 6 hrs by Western blot method relative to beta-actin; type: cell-based; outline: as §1
T3 sequence (whole entry): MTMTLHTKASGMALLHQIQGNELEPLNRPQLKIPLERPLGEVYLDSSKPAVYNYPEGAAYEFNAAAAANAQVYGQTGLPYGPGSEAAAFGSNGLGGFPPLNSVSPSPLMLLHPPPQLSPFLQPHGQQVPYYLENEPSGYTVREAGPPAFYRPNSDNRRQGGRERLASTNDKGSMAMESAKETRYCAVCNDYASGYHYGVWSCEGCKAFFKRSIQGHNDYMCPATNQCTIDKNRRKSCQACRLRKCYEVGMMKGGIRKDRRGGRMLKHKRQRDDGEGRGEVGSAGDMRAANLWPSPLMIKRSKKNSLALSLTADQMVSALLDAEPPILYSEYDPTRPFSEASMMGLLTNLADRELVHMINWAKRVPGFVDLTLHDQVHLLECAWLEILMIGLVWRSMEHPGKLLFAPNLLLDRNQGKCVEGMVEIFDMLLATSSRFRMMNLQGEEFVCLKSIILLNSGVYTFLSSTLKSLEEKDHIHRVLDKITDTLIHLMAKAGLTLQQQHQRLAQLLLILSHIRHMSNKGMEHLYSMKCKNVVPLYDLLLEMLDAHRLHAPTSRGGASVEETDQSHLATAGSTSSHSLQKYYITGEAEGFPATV

Estrogen receptor [5] = target: T4, Estrogen receptor (Homo sapiens, UniProt P03372); assay: Displacement of Fluormone ES2 Green from full-length untagged human ERalpha expressed in insect cells after 2 hrs by fluorescence polarization assay
T4 sequence (P03372 whole entry): T3 sequence (whole entry)

[6] = target: T3, Estrogen receptor (Homo sapiens); assay: Downregulation of ERalpha expression in human MCF7 cells at 1 uM after 6 hrs in presence of proteasome inhibitor MG132 by Western blot method relative to lamin B; type: cell-based; outline: as §1
[7] = target: T2, Vitamin D3 receptor (Homo sapiens); assay: Downregulation of VDR expression in human MCF7 cells at 3 uM after 6 hrs by Western blot method relative to lamin B; type: cell-based; outline: as §1
[8] = target: T1, Androgen receptor (Homo sapiens); assay: Downregulation of androgen receptor expression in human MCF7 cells at 10 uM after 6 hrs by Western blot method relative to lamin B; type: cell-based; outline: as §1
Estrogen receptor [9] = target: T4, Estrogen receptor; assay: Antagonist activity at GAL4-fused human ERalpha LBD expressed in HEK293 cells assessed as inhibition of 17beta-estradiol-induced transcriptional activation after 16 to 20 hrs by luciferase reporter gene assay; type: cell-based
Outline: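 HEK293 cells grown in phenol red-free DMEM with 10% FBS at 37 °C, 5% CO2. Calcium phosphate co-transfection with GAL4-hERα LBD plasmid, MH100x4-tk-luciferase reporter and β-galactosidase normalization plasmid. Compounds added 8 h post-transfection with 0.3 nM 17β-estradiol; harvested 16–20 h later. Luciferase normalized to β-galactosidase; means of triplicate assays.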

[10] = target: T1, Androgen receptor (Homo sapiens); assay: Downregulation of androgen receptor expression in human MCF7 cells at 10 uM after 6 hrs in presence of proteasome inhibitor MG132 by Western blot method relative to lamin B; type: cell-based; outline: as §1
[11] = target: T3, Estrogen receptor (Homo sapiens); assay: Downregulation of ERalpha expression in human MCF7 cells at 10 uM after 6 hrs by Western blot method relative to beta-actin; type: cell-based; outline: as §1

- Activity [1]: 78%
- Activity [2]: 83%
- Activity [3]: 94%
- Activity [4]: 76%
- IC50 (Estrogen receptor [5]): 4.9 nM
- Activity [6]: 117%
- Activity [7]: 99%
- Activity [8]: 98%
- IC50 (Estrogen receptor [9]): 45 nM
- Activity [10]: 77%
- Activity [11]: 44%
SMILES: CCCCCCCCCCNCCOc1ccc(C(CCC)(CCC)c2ccc(O)c(C)c2)cc1C
